Assay results published in ChEMBL document CHEMBL4622964, “Designing Dihydrofolate Reductase Inhibitors as X-ray Radiosensitizers to Reverse Radioresistance of Cervical Cancer” (ACS Med Chem Lett, 2020).
Calls of active or inactive are those of the source. The calls are words filed in the database; no cut-off is given here.

Legend:
[1] = Safety index, ratio of IC50 for cytotoxicity against human Ect1 cells assessed as reduction in cell viability to IC50 for antiproliferative activity against human HeLa cells assessed as reduction in cell viability incubated for 12 hrs by MTT assay; assay type: toxicity, cell-based; conditions: Ect1 cells versus HeLa cells, read-out: Ratio IC50
Summary of the method: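 Safe index SI0 from MTT assay without irradiation: IC50 in Ect1/E6E7 normal ectocervical cells divided by IC50 in HeLa cells.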

HeLa [2] = experiment: Induction of cell cycle arrest in human HeLa cells assessed as accumulation at G1 phase at 1 uM after 48 hrs by propidium iodide staining based flow cytometric analysis (reference value: 40.7%); assay type: functional
[3] = Toxicity in BALB/c mouse xenografted with human HeLa cells assessed as spleen damage at 4 mg/kg, iv administered for every 3 days for 21 days and measured after 24 hrs post last dose by H and E staining based light microscopic analysis; assay type: organism-based; conditions: in vivo
Summary of the method: (§1)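 HeLa-tumor-bearing nude mice dosed at 4 mg/kg iv every 3 days for 21 days, alone or with X-rays; euthanized 24 h after last injection; heart, liver, lungs, kidneys and spleen sectioned and stained with H&E.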

HeLa [4] = experiment: Induction of cell cycle arrest in human HeLa cells assessed as accumulation at G2/M phase at 1 uM after 48 hrs by propidium iodide staining based flow cytometric analysis (reference value: 17.7%); assay type: functional
HeLa [5] = experiment: Antimigratory activity in human HeLa cells assessed as inhibition of cell migration at 1 uM after 24 hrs by wound healing assay relative to control; assay type: functional; conditions: read-out: INH
Summary of the method: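 Wound-healing scratch assay in HeLa cells. Cells were treated without or with 4 Gy X-rays, and wound closure was imaged by phase-contrast microscopy at the indicated times. Migrated cells were counted manually. Mean ± SD of three independent experiments.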

[6] = Ratio of IC50 for cytotoxicity against human Ect1 cells assessed as reduction in cell viability by MTT assay to cytotoxicity against human Ect1 cells assessed as reduction in cell viability in presence of 4 Gy irradiation by MTT assay; assay type: cell-based; conditions: read-out: Ratio IC50
Summary of the method: (§2)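 MTT viability assay on Ect1/E6E7 normal ectocervical cells and HeLa cells, with 0 or 4 Gy X-rays. SER = IC50(0 Gy)/IC50(4 Gy) in the same line; safe index SI4 = IC50 Ect1/E6E7 + 4 Gy divided by IC50 HeLa + 4 Gy.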

HeLa [7] = experiment: Induction of reactive oxygen species generation in human HeLa cells incubated with DHE for 30 mins and measured up to 30 mins by fluorescence microscopic analysis; assay type: functional, cell-based
Summary of the method: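 HeLa cells pretreated with compound, with or without 4 Gy X-rays, then incubated with dihydroethidium for 30 min; red superoxide-derived fluorescence imaged by fluorescence microscopy, with observation continued over a further 30 min.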

HeLa [8] = experiment: Induction of cell cycle arrest in human HeLa cells assessed as accumulation at SubG1 phase at 1 uM after 48 hrs in presence of 4 Gy X-ray radiation by propidium iodide staining based flow cytometric analysis (reference value: […]); assay type: functional
[9] = Toxicity in BALB/c mouse xenografted with human HeLa cells assessed as kidney damage at 4 mg/kg, iv administered for every 3 days for 21 days and measured after 24 hrs post last dose by H and E staining based light microscopic analysis; assay type: organism-based; conditions: in vivo; summary of the method: as §1
[10] = Toxicity in BALB/c mouse xenografted with human HeLa cells assessed as liver damage by measuring effect on ALT level at 4 mg/kg, iv administered every 3 days for 21 days in presence of 4 Gy X-ray irradiation; assay type: organism-based; conditions: in vivo
Summary of the method: (§3)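 HeLa xenograft nude mice dosed at 4 mg/kg iv every 3 days over 21 days, alone or with X-rays; blood collected 24 h after last injection for serum biochemistry: ALT, AST (liver), BUN and uric acid (kidney).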

[11] = Toxicity in BALB/c mouse xenografted with human HeLa cells assessed as liver damage by measuring effect on AST level at 4 mg/kg, iv administered every 3 days for 21 days in presence of 4 Gy X-ray irradiation; assay type: organism-based; conditions: in vivo; summary of the method: as §3
[12] = Toxicity in BALB/c mouse xenografted with human HeLa cells assessed as lung damage at 4 mg/kg, iv administered for every 3 days for 21 days and measured after 24 hrs post last dose in presence of 4 Gy X-ray irradiation by H and E staining based light microscopic analysis; assay type: organism-based; conditions: in vivo; summary of the method: as §1
HeLa [13] = experiment: Induction of ROS generation in human HeLa cells in presence of 4 Gy X-ray irradiation by DHE fluorescent dye based microplate reader analysis (reference value: 150%); assay type: functional
[14] = Toxicity in BALB/c mouse xenografted with human HeLa cells assessed as liver damage by measuring effect on ALT level at 4 mg/kg, iv administered every 3 days for 21 days; assay type: organism-based; conditions: in vivo; summary of the method: as §3
HeLa [15] = experiment: Induction of mitochondrial dysfunction in human HeLa cells assessed as increase in mitochondrial fission at 1 uM after 24 hrs in presence of 4 Gy X-ray irradiation by DAPI staining based fluorescence microscopic analysis; assay type: functional, cell-based
Summary of the method: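 HeLa cells treated with 1 μM compound, without or with 4 Gy X-rays; mitochondrial morphology imaged by fluorescence microscopy after MitoTracker and DAPI co-staining.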

[16] = Safety index, ratio of IC50 for cytotoxicity against human Ect1/E6E7 cells assessed as reduction in cell viability in presence of 4 Gy irradiation by MTT assay to antiproliferative activity against human HeLa cells assessed as reduction in cell viability preincubated for 12 hrs followed by 4 Gy irradiation and measured after 60 hrs by MTT assay; assay type: toxicity, cell-based; conditions: Ect1/E6E7 cells versus HeLa cells, read-out: Ratio IC50; summary of the method: as §2

Nc1nc(N)c2nc3c(nc2n1)-c1cccc2cccc-3c12
selectivity ratio at 12 h [1]: 3.3 | Activity (HeLa [2]): 38.7% | Activity [3]: Non-Toxic | Activity (HeLa [4]): 32.1% | inhibition at 1 µM (HeLa [5]): 46% | selectivity ratio [6]: 2.2 | Activity (HeLa [7]): Active | Activity (HeLa [8]): 30.2% | Activity [9]: Non-Toxic | Activity [10]: Non-Toxic | Activity [11]: Non-Toxic | Activity [12]: Non-Toxic | Activity (HeLa [13]): 205% | Activity [14]: Non-Toxic | Activity (HeLa [15]): Active | selectivity ratio at 60 h [16]: 4.8
